An excerpt weighted towards active compounds, which were near 2.4% of everything screened.
HNF4A DNA FP: change in binding of human HNF4A to DNA, primary screen, biochemical, fluorescence polarization, FITC-DNA; 360,000 compounds, 0.3% hits; 1 h; activity change, % at 10 µM; in the data active means activity change above about 30%, passing the limit was not always enough
CSN inh: inhibitors of CSN-mediated cullin deneddylation, primary screen, biochemical, fluorescence polarization, uHTS; inhibition, % at 12.5 µM; AID 651999, 2013; Purified CSN, SCF-Nedd8-OG deneddylation; 360,000 compounds, 0.38% hits; COP9 signalosome complex subunit 5 (Homo sapiens), Q92905;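 active means pattern-corrected inhibition above about 35%, with an unprinted fluorescence ratio check between 0.5 and 1.5, limit read from the data, passing the limit was not always enough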;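 further: 0% = enzyme with substrate and 100% = substrate without enzyme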
Target sequence (Q92905 whole entry, looked up, one chain of several): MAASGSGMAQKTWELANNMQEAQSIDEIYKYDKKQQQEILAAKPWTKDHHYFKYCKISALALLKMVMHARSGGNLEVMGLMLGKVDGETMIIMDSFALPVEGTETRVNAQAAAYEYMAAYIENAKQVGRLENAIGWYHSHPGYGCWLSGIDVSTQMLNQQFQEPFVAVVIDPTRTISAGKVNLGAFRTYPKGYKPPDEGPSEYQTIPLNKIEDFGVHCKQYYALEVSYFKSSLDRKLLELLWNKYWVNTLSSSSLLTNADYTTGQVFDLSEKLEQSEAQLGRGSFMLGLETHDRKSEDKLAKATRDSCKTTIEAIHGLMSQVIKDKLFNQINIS
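Assay system: purified human Csn5 enzyme expressed in HEK293T cells; Input: 0.24 nM Csn5 enzyme, final concentration; Reagent: 10 nM SCFSkp2-Nedd8OG; Compound dosing: 12.5 µM single point; Times: reaction 90 min, room temperature; Technique: fluorescence polarization readout.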
Rpn11 inh: Rpn11 (PSMD14) deubiquitinase inhibitors, primary screen, biochemical, fluorescence polarization, uHTS. 26S proteasome non-ATPase regulatory subunit 14 (Homo sapiens), O00487. human 26S proteasome, Ub4-pepOG fluorescence polarization; 20S core pre-blocked with epoxomicin. inhibition, % at 20 µM. 360,000 compounds, 0.59% hits. AID 588493, 2011;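 active means inhibition at 20 µM, scaled to each plate's controls, above about 33%, limit read from the data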
Target sequence (O00487 whole entry, looked up): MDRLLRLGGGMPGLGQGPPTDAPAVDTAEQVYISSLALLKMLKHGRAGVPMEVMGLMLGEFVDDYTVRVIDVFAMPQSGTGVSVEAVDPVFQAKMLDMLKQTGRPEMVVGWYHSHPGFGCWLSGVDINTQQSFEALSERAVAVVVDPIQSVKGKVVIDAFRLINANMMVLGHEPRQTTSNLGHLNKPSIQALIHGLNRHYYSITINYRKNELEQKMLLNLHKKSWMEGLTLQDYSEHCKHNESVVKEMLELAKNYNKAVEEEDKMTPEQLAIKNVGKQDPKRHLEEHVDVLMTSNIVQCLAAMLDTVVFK
TbMetRS inhib: T. brucei MetRS inhibitors, primary screen, biochemical, luminescence; purified T. brucei MetRS, ATP depletion, Kinase-Glo luminescence; methionyl-tRNA synthetase (Trypanosoma brucei brucei); 360,000 compounds, 0.4% hits; inhibition, % at 11.9 µM; AID 624268, 2012;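 active means inhibition above a per-plate cutoff of the control wells' mean inhibition plus 3 SD, cut at about 5.5% in these data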;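 further: 0% = DMSO wells median and 100% = median of wells with control inhibitor compound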
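Measured by: Kinase-Glo luciferase luminescence reporting remaining unconsumed ATP. Material: purified T. brucei MetRS enzyme. Doses: 11.9 µM compound single dose, 0.9% DMSO. Medium: HEPES buffer containing pyrophosphatase, BSA, spermine, DTT. Times: 15 min preincubation, 2 h reaction, all 25 °C. Reagent: methionine, ATP and bulk E. coli tRNA.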
Neddylation inh: inhibitors of cullin neddylation, primary screen, biochemical, TR-FRET, uHTS, NAE and Ubc12. inhibition, % at 25 µM. 360,000 compounds, 0.58% hits. AID 651699, 2012; in the data active means inhibition above about 36%
PREPL inhibitor: PREPL enzyme inhibitors, primary screen, biochemical, fluorescence polarization. Prolyl endopeptidase-like (Homo sapiens), Q4J6C6. recombinant PREPL, fluorescence polarization activity-based probe. inhibition, % at 5.96 µM. 320,000 compounds, 0.68% hits. AID 2751, 2010;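 further: 0% = enzyme with DMSO and 100% = wells lacking enzyme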
PREPL confirm: human PREPL enzyme inhibitors, confirmation, biochemical, fluorescence polarization | AID 2803, 2010 | 2,000 compounds, 67% hits | shares compounds with PREPL inhibitor | inhibition, % at 5.96 µM | recombinant PREPL, fluorescence polarization activity probe;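 further: 0% = protein with DMSO and 100% = wells lacking protein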
Rpn11 confirm: Rpn11 (PSMD14) deubiquitinase inhibitors, confirmation, biochemical, fluorescence polarization, single concentration. shares compounds with Rpn11 inh. purified human 26S proteasome, Ub4-pepOG fluorescence polarization; proteasome pretreated with epoxomicin. inhibition, % at 20 µM. 1,900 compounds, 29% hits. AID 602318, 2012; in the data active means inhibition above about 40%
MMP-2 inh: MMP-2 enzyme inhibition, confirmation, counter-screen for RPN11 inhibitor project, biochemical, fluorescence, single concentration; 1,900 compounds, 4% hits; recombinant MMP-2, FRET peptide cleavage fluorescence; shares compounds with Rpn11 inh; inhibition, % at 20 µM; in the data active means inhibition above about 40%;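 further: human MMP-2 activated beforehand with APMA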
Thrombin FP: bovine thrombin protease inhibition, confirmation, counter-screen for Rpn11 inhibitor project, biochemical, fluorescence polarization, single concentration | inhibition, % at 20 µM | 1,900 compounds, 13% hits | shares compounds with Rpn11 inh | bovine thrombin cleavage of Ub4-pepOG;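 active means mean inhibition at least 40% at 20 µM, or signal 3 deviations below plate average, so some actives read negative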;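 further: plate controls were thrombin with DMSO for no effect and buffer wells lacking thrombin for full effect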
* = called active by the depositor. Unless noted, no stated cut-off is given here; in the data, active means inhibition above about 43%; inactive means the rest.

For O=c1[nH]c(=S)[nH]c(O)c1/C=N/N1CCOCC1 the results were HNF4A DNA FP 3, CSN inh 2, Rpn11 inh 3, TbMetRS inhib -1, Neddylation inh -7 and PREPL inhibitor -3.
CCOC(=O)C1(CCCc2ccccc2)CCN(C2CCC2)CC1 was read as HNF4A DNA FP -7, CSN inh -21, Rpn11 inh -1, TbMetRS inhib -1, Neddylation inh 0 and PREPL inhibitor -17.
For Cc1ccc(Cn2cc(C=O)c(-c3ccc(C)cc3)n2)cc1 the results were HNF4A DNA FP 2, CSN inh -5, Rpn11 inh 37*, TbMetRS inhib 0, Neddylation inh 2, PREPL inhibitor -6, Rpn11 confirm 3, MMP-2 inh 3 and Thrombin FP -16.
`CN(C)c1ccc(/C=C2\C(=O)NC(=O)N(CCc3ccc(F)cc3)C2=O)cc1` gave HNF4A DNA FP 10, CSN inh 22, Rpn11 inh 50*, TbMetRS inhib 0, Neddylation inh -1, PREPL inhibitor -2, Rpn11 confirm 10, MMP-2 inh 1 and Thrombin FP -90.
`CCOc1cc(/C=C2/C(=O)NC(=O)N(c3ccc(CC)cc3)C2=O)ccc1OC(=O)c1cccs1` gave HNF4A DNA FP 0, CSN inh 5, Rpn11 inh 6, TbMetRS inhib -1, Neddylation inh -5, PREPL inhibitor 48* and PREPL confirm 52*.
For C=CCn1c(=O)c(C=Nc2cccc([N+](=O)[O-])c2)c(O)n(CCCC)c1=O the results were HNF4A DNA FP 31, CSN inh 30, Rpn11 inh 69*, TbMetRS inhib 1, Neddylation inh -36, PREPL inhibitor 2, Rpn11 confirm 46*, MMP-2 inh -20 and Thrombin FP 31.
Screening CC12CCCCC1=[N+]([O-])CN2O (configuration not stated) returned HNF4A DNA FP -6, CSN inh -5, Rpn11 inh 1, TbMetRS inhib 0, Neddylation inh 3 and PREPL inhibitor -9.
For Cc1cccc(N2C(=O)NC(=O)/C(=C\c3ccc(N4CCOCC4)cc3)C2=O)c1 the results were HNF4A DNA FP 0, CSN inh 2, Rpn11 inh -1, TbMetRS inhib 0, Neddylation inh -16 and PREPL inhibitor 4.
CCCc1nc2ccccc2c(=O)n1-c1ccccc1OC was read as HNF4A DNA FP 4, CSN inh -6, Rpn11 inh -4, TbMetRS inhib 0, Neddylation inh 3 and PREPL inhibitor 17.
For CCOc1ccccc1-n1c(O)c(C=Nc2ccc(N(CC)CC)cc2)c(=O)[nH]c1=O the results were HNF4A DNA FP 17, CSN inh 14, Rpn11 inh 56*, TbMetRS inhib -1, Neddylation inh -18, PREPL inhibitor 11, Rpn11 confirm 49*, MMP-2 inh 3 and Thrombin FP 38.
Screening Cc1ccc(/C=C2\C(=O)NC(=S)N(c3ccc(F)cc3)C2=O)s1 returned HNF4A DNA FP -3, CSN inh 5, Rpn11 inh 30, TbMetRS inhib 0, Neddylation inh 0 and PREPL inhibitor -2.
`CCc1ccc(N2C(=O)NC(=O)/C(=C/c3cccn3CCOc3ccc(C)cc3)C2=O)cc1` gave HNF4A DNA FP 3, CSN inh 21, TbMetRS inhib 1, Neddylation inh 20 and PREPL inhibitor -13.
`Cn1cc(C=C(C#N)C#N)c2ccccc21` gave HNF4A DNA FP 10, CSN inh 36*, TbMetRS inhib 0, Neddylation inh -118 and PREPL inhibitor 2.
For COc1ccc2c3c([nH]c2c1)C(C)=NCC3 the results were HNF4A DNA FP 30, CSN inh 12, Rpn11 inh 65*, TbMetRS inhib -1, PREPL inhibitor 71*, PREPL confirm 33, Rpn11 confirm 40, MMP-2 inh -2 and Thrombin FP 30.
For COCCNC(=O)Cn1cc(/C=C2\C(=O)NC(=O)N(c3ccccc3F)C2=O)c2ccccc21 the results were HNF4A DNA FP -1, CSN inh -2, Rpn11 inh 5, TbMetRS inhib 0, Neddylation inh 6 and PREPL inhibitor 0.
Cc1cc(C)cc(-n2c(C)cc(/C=C3\C(=O)NC(=O)N(C)C3=O)c2C)c1 was read as HNF4A DNA FP 1, CSN inh -2, Rpn11 inh 7, TbMetRS inhib 0, Neddylation inh -5 and PREPL inhibitor 7.
For O=c1c2ccccc2nc(/C=C/c2ccc(O)cc2)n1-c1ccc(O)cc1 the results were HNF4A DNA FP 8, CSN inh -2, Rpn11 inh 17, TbMetRS inhib -1 and PREPL inhibitor 2.
`COc1ccc(-n2nnnc2C(c2ccccc2OC(F)(F)F)N2CCC3(CC2)C(=O)NCN3c2ccccc2)cc1` (configuration not stated) gave HNF4A DNA FP -3, CSN inh -2, Rpn11 inh 8, TbMetRS inhib 0 and Neddylation inh 0.
